Assay outcomes: PubChem, Sanford-Burnham Center for Chemical Genomics
The list is not random: actives were taken first. Their share in the collection is about 1.5%.
EBI2 block = EBI2 receptor antagonists, beta-arrestin recruitment, primary screen, cell-based, luminescence, 7a,25-OHC stimulation, uHTS | G-protein coupled receptor 183 (Homo sapiens), P32249 | 7a,25-OHC stimulated | inhibition, % at 5 µM | 360,000 compounds, 0.81% hits | AID 651636, 2012; in the data active = inhibition above about 38%;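 note: enzyme fragment complementation signal reports receptor beta-arrestin coupling in cells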
CCR6 antag = CCR6 receptor antagonists, primary screen, cell-based, CHO-K1, luminescence, beta-arrestin, uHTS | CHO-K1 CCR6 PathHunter beta-arrestin, CCL20-stimulated | C-C chemokine receptor type 6 (Homo sapiens), P51684 | inhibition, % at 20 µM | 340,000 compounds, 0.49% hits;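 active = compounds whose inhibition of the agonist-driven luminescence signal at 20 µM reaches about 50%, limit read from the data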;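 note: cells stimulated with CCL20 at 14 nM final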
CXCR6 block = CXCR6 receptor inhibitors, primary screen, cell-based, beta-arrestin, luminescence, CHO-K1 PathHunter, 1536-well | 360,000 compounds, 0.36% hits | C-X-C chemokine receptor type 6 (Homo sapiens), O00574 | inhibition, % at 20 µM; in the data active = inhibition above about 34%, passing the limit was not always enough;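 note: antagonist mode with CXCL16 agonist at 10 nM final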
APJ agonist = agonists of human apelin receptor APJ, primary screen, CHO-K1 cells, PathHunter beta-arrestin, luminescence; P35414; 0% DMSO wells, 100% apelin; activation, % at 20 µM; 330,000 compounds, 0.11% hits; AID 2520, 2010;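 active = activation more than six SD over the plate average, tested at 20 µM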
Target sequence (P35414 whole entry, looked up): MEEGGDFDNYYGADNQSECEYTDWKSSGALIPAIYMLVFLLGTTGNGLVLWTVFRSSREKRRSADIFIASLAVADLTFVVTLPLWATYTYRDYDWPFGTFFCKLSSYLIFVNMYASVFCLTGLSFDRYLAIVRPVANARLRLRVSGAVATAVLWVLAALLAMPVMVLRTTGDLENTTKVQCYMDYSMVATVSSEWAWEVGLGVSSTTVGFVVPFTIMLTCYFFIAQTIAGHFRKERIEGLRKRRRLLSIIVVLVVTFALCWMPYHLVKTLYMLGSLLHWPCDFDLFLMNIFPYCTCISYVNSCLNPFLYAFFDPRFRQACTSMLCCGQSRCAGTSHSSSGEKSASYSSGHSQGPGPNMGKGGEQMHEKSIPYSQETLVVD
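Assay system: CHO-K1 APJ beta-arrestin complementation cell line / Compound: single test compound dose, 20 µM final, 1% DMSO / Times: overnight seeding, 90 min compound at 25 °C, 1 h detection / Technique: beta-gal luminescence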
APJ antag = antagonists of human apelin receptor APJ, primary screen, CHO-K1 cells, beta-arrestin complementation, luminescence; P35414; inhibition, % at 20 µM; 330,000 compounds, 0.32% hits; AID 2521, 2010;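 active = inhibition above about 40% at 20 µM, limit read from the data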;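 note: cells challenged with 10 nM apelin-13 agonist together with compound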
EBI2 antag conf = EBI2 antagonist hit retest, beta-arrestin, confirmation, cell-based, single concentration, luminescence, 7a,25-OHC stimulation; 7a,25-OHC antagonism; inhibition, % at 5 µM; AID 651997, 2013; 2,400 compounds, 29% hits; shares compounds with EBI2 block;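 active = inhibition of at least 50%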
EBI2 ag = EBI2 agonist activity of antagonist hits, confirmation, counter-screen for EBI2 antagonist project, cell-based, single concentration, agonist mode, luminescence | shares compounds with EBI2 block | EBI2-expressing cells, 60 min; 0% vehicle, 100% 7α,25-dihydroxycholesterol control | activation, % at 5 µM | 2,400 tested, under 10 active | AID 652000, 2013;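 active = activation of at least 50%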
bGal counter = E. coli beta-galactosidase enzyme inhibition, confirmation, counter-screen for EBI2 antagonist project, biochemical, luminescence, single concentration; shares compounds with EBI2 block; 2,400 compounds, 1% hits; purified beta-galactosidase, luminescent Galacton Star, 15 min; inhibition, % at 5 µM;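 active = replicate-average signal at least 3 plate SD below neutral wells, shown as high inhibition, flagging enzyme-inhibiting false positives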;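 note: higher means stronger loss of beta-gal luminescence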
A number is an active result; - = inactive; . = no result shown.

SMILES	EBI2 block	CCR6 antag	CXCR6 block	APJ agonist	APJ antag	EBI2 antag conf	EBI2 ag	bGal counter
CC(C)(C)C1CCc2onc(C(=O)Nc3cnn(Cc4ccc(F)cc4)c3)c2C1 (stereo not given)	44	-	-	-	-	-	-	-
COc1ccc(CCNc2ccc(C)cc2)cc1	54	-	-	-	-	-	-	-
CCOC(=O)c1c2ccc(OCC(=O)N/N=C/c3ccc(C)cc3)cc2n2ccccc12	48	-	-	-	-	-	-	-
COC(=O)c1c(C)[nH]c(C(=O)OC(C)C(=O)NC2CCCCC2C)c1C (stereo not given)	-	.	-	.	.	.	.	.
Cc1cnc2ccc(F)cc2c1	-	.	-	.	.	.	.	.
CCOc1ccc(N2CC(C(=O)Nc3ccc(S(=O)(=O)N4CCCCC4)cc3)CC2=O)cc1 (stereo not given)	79	-	-	-	-	63	-	-
CCOC(=O)C1(Cc2cccc(OC)c2)CCCN(Cc2cc(OC)c(O)c(OC)c2)C1 (stereo not given)	82	-	-	-	-	58	-	-
Cc1ccc2nc3n(c(=O)c2c1)-c1ncccc1C(=O)NC3Cc1ccc(O)cc1 (stereo not given)	-	.	-	.	.	.	.	.
CC1CCc2c(sc3ncnc(NCCCOC(C)C)c23)C1 (stereo not given)	45	-	-	-	-	-	-	-
N#Cc1ccc(/C=C\c2nccc3c2[nH]c2ccccc23)cc1	48	-	-	-	-	-	-	-
Cc1ccc(N(C(=O)c2snc(C(N)=O)c2N)C(C(=O)NC2CCCC2)c2ccco2)cc1 (stereo not given)	56	-	-	-	-	-	-	-
CC1=CC(=Nc2c(C)n(C)n(-c3ccccc3)c2=O)C=C(C)C1=O	-	-	-	-	-	.	.	.
COc1ccc(NC(=S)NN(C)C(=S)Nc2ccc(OC)cc2)cc1	67	-	-	-	-	-	-	-
O=C(Nc1cnn(Cc2ccc(F)cc2)c1)C(c1ccccc1)c1ccccc1	73	-	-	-	-	-	-	-
COc1ccc([C@H]2CC(=O)C=C(c3ccc4ccn(C)c4c3)C2)cc1	72.8	-	-	-	-	-	-	-
COc1ccc(N/C=C(\C#N)c2ccc(OCCCF)cc2)cc1	71.8	-	-	-	-	-	-	-
COC(=O)c1cc(=O)n(Cc2ccc3c(c2)OCO3)c(=Nc2ccccc2)s1	53	-	-	-	-	58	-	-
COC(=O)C[C@H]1CC[C@@H](NC(=O)c2ccncc2)[C@@H](CO)O1	-	.	.	.	.	.	.	.
COc1ccc(C(NC(=O)C2CCN(CCOc3ccc(Cl)cc3)CC2)c2cccs2)cc1 (stereo not given)	46	.	-	.	.	-	-	-
COc1ccc(OC)c(NC(=O)C2(C)CCN2C(=O)CC2CC2)c1 (stereo not given)	-	.	-	.	.	.	.	.
COc1ccc(OCC(=O)N2CCN(C(=O)c3ccc([N+](=O)[O-])cc3)CC2)cc1	88	-	-	-	-	60	-	-
Cc1cccc(C)c1N1C(=O)c2ccccc2NC(=O)C1C(=O)NCCOc1ccccc1 (stereo not given)	-	.	.	.	.	.	.	.
COc1ccc(NC(=O)c2ccc(OC(F)F)cc2)cc1Cl	46	-	-	-	-	54	-	-
CCOC(=O)N1CCN(c2ncnc3c2[nH]c2ccc(F)cc23)CC1	-	-	-	-	-	.	.	.
CCc1nc2ccc(C(=O)NCCCn3ccnc3)cn2c1N(C)Cc1ccc(N(C)C)cc1	-	.	-	.	.	.	.	.
SMILES	EBI2 block	CCR6 antag	CXCR6 block	APJ agonist	APJ antag	EBI2 antag conf	EBI2 ag	bGal counter
Cc1ccc2c(CC(=O)N3CCN(S(=O)(=O)c4ccc5c(c4)OCCO5)CC3)coc2c1	50	-	-	-	-	-	-	-
O=C(/C=C/c1ccc(Cl)cc1)N1CCN(c2ccc([N+](=O)[O-])c(N3CCOCC3)c2)CC1	96	-	-	.	.	88	-	-
CCNC(=O)C1(C)CCCN(C(=O)c2cc(-c3ccccc3)cs2)C1 (stereo not given)	-	.	-	.	.	.	.	.
Cc1ccc(C(=O)COC(=O)C(C)N2C(=O)C3C4CCC(C4)C3C2=O)cc1C (stereo not given)	-	-	-	-	-	.	.	.
COC(=O)/C=C1\SC(=Nc2ccccc2)NC1=O	52	-	-	-	-	59	-	-
CCOC(=O)C1(CCOc2ccccc2)CCN(C(=O)c2ccc(-n3cccn3)cc2)CC1	88	-	-	-	-	68	-	-
COc1ccc([C@H]2CC(=O)C=C(c3ccc4cc[nH]c4c3)C2)cc1	48.5	-	-	-	-	-	-	-
CN(C)C(=O)CCc1ccc2c3c([nH]c2c1)[C@]1(CCc2ccccc2)[C@@H](C(=O)N2CCCCC2)C[C@H](CC(=O)NCc2cccc(C(F)(F)F)c2)C(=O)N1CC3	42	-	-	.	.	-	-	-
CC(C(=O)NC1CCCC1)n1c(C2CCCC2)nc2ccccc21 (stereo not given)	-	.	.	.	.	.	.	.
COc1ccc(NC2=CC(=O)CC(c3ccccc3)C2)cc1 (stereo not given)	51.5	-	-	-	-	-	-	-
COc1cc(NC(=O)c2sc3ncn(CC(=O)N4CCCCC4C)c(=O)c3c2C)cc(OC)c1OC (stereo not given)	-	.	-	.	.	.	.	.
Cc1cc(Br)ccc1OCC(=O)NNC(=O)Cc1ccccc1	46	-	-	-	-	-	-	-
Cc1nnc(SCC(=O)N2CCC(c3noc4ccc(F)cc34)CC2)s1	-	-	-	-	-	.	.	.
O=C(NCc1ccc(F)cc1)C1CCN(S(=O)(=O)N2CCC3(CC2)OCCO3)CC1	-	-	-	-	-	.	.	.
COc1ccccc1-c1cnc2c(Nc3cccc(OC(F)(F)C(F)F)c3)nccn12	68	.	-	.	.	-	-	-
CC(C)(C)c1ccc(/C=C/C(=O)N2CCN(c3ncccn3)CC2)cc1	65	-	-	-	-	61	-	-
COc1ccc(CCC(=O)N2CCN(S(=O)(=O)c3ccc4ccccc4c3)CC2)cc1	64	-	-	-	-	-	-	-
COc1ccccc1N1CCN(Cc2ccc(OC)c(OC)c2OC)CC1	-	-	-	-	-	.	.	.
CCOC(=O)C1CCN(C(=O)c2cc3ccc(OC)cc3[nH]2)CC1	38	-	-	-	-	-	-	-
O=C(c1ccncc1)N1CCN(c2ccc(F)cc2)CC1	-	-	-	-	-	.	.	.
CCC(=O)N1CCN(c2nnc(-c3ccccc3)c3ccccc23)CC1	-	-	-	-	-	.	.	.
